The text below walks through data of ChEMBL document CHEMBL4028836, “Optimization of M4 positive allosteric modulators (PAMs): The discovery of VU0476406, a non-human primate in vivo tool compound for translational pharmacology” (Bioorg Med Chem Lett, 2017).

Data set [1] deals with T1, Muscarinic acetylcholine receptor M4 (Homo sapiens, UniProt P08173).
T1 sequence (P08173 whole entry): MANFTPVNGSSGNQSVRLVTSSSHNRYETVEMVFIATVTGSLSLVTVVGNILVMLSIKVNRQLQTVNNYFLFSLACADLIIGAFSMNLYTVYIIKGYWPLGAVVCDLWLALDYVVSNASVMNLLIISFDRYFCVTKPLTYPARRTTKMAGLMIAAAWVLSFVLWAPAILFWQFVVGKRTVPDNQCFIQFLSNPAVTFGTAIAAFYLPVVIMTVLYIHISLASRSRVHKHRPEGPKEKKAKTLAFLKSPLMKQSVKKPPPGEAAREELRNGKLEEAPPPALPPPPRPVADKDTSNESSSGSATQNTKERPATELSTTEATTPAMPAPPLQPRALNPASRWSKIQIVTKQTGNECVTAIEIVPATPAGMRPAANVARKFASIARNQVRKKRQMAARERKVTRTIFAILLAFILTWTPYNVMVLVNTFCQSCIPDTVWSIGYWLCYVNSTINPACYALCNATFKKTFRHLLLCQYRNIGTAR
As to the kind of experiment: Positive allosteric modulation of human M4 receptor expressed in CHO cells coexpressing Gqi5 assessed as increase in acetylcholine-induced calcium mobilization. The format is functional, cell-based. The essentials:
(§1)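 Calcium mobilization in CHO cells expressing hM4 with Gqi5. Compound added in presence of a fixed EC20 concentration of acetylcholine. Values are means of three independent experiments, each run in triplicate.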
(A change in cytosolic calcium serves as a functional read-out for many receptors and channels.)

Data set [2] deals with T2, Muscarinic acetylcholine receptor M4 (Homo sapiens) (UniProt P08173).
T2 sequence (whole entry): T1 sequence (P08173 whole entry)
Description: Positive allosteric modulation of human M4 receptor expressed in CHO cells coexpressing Gqi5 assessed as increase in acetylcholine-induced calcium mobilization relative to acetylcholine. The format is functional, cell-based. The method in brief:
as §1

A further data set deals with T3, Cytochrome P450 1A2 (Homo sapiens, UniProt P05177).
T3 sequence (P05177 whole entry): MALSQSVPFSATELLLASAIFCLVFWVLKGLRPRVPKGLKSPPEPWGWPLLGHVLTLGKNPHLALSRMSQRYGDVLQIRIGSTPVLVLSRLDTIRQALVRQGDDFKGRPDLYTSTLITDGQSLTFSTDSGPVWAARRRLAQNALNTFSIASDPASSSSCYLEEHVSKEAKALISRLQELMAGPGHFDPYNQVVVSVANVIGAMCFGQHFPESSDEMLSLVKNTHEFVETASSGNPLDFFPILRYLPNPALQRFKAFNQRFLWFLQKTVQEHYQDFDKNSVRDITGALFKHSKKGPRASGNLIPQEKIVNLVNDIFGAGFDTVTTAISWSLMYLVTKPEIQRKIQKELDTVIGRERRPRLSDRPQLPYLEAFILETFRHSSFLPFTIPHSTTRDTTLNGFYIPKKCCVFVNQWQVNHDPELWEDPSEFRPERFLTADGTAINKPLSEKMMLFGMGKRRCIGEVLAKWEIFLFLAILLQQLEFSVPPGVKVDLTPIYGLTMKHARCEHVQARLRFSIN
Description: Inhibition of CYP1A2 (unknown origin). It is filed as ADME.

For another data set, the target named is Cytochrome P450 2C9 (Homo sapiens, UniProt P11712). As to the kind of experiment: Inhibition of CYP2C9 (unknown origin). It is filed as ADME.
Cytochrome P450 2C9, sequence (P11712 whole entry): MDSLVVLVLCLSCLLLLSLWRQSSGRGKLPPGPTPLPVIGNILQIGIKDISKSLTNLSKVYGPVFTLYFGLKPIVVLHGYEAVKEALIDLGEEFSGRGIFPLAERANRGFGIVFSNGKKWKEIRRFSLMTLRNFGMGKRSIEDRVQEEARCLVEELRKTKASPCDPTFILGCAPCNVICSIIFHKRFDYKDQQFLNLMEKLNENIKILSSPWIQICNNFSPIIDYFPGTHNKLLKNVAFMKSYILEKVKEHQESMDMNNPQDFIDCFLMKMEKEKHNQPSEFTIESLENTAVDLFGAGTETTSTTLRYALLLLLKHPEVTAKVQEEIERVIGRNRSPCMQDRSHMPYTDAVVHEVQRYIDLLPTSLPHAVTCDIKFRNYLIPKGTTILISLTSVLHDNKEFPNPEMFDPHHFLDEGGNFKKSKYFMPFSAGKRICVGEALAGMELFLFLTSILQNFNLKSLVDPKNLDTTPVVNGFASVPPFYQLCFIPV
In another data set the target is Cytochrome P450 2D6 (Homo sapiens, UniProt P10635). As to the kind of experiment: Inhibition of CYP2D6 (unknown origin). It is filed as ADME.
Cytochrome P450 2D6, sequence (P10635 whole entry): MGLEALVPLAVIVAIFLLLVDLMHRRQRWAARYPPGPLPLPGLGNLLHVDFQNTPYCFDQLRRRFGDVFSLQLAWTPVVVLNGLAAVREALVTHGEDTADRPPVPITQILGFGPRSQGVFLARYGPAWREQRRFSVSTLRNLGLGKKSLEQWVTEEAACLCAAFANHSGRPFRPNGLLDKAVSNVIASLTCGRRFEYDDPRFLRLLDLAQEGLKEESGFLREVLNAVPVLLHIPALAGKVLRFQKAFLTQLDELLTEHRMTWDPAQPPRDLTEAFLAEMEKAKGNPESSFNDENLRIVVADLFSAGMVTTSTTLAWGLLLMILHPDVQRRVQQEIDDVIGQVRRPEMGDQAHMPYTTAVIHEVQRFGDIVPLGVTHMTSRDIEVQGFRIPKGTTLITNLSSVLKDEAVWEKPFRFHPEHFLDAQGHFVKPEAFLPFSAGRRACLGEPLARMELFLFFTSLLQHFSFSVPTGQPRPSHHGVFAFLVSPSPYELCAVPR
In another data set the target is Cytochrome P450 3A4 (Homo sapiens, UniProt P08684). As to the kind of experiment: Inhibition of CYP3A4 (unknown origin). The format is ADME.
Cytochrome P450 3A4, sequence (P08684 whole entry): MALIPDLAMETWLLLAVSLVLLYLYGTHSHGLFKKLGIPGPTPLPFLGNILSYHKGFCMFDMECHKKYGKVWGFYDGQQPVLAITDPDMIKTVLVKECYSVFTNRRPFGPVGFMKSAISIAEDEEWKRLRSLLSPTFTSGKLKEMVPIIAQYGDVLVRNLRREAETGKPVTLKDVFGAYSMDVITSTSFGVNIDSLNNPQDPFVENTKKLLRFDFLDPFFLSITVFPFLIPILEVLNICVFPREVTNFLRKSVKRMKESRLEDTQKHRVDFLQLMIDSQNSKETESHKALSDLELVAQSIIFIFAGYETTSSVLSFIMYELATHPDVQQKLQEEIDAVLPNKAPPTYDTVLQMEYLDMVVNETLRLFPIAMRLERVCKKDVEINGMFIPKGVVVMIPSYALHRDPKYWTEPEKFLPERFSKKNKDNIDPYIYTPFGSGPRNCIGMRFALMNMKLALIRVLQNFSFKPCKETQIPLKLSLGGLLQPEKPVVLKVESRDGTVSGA
In data set [3] the test system is Rattus norvegicus. Description: Elimination half-life in Sprague-Dawley rat at 0.1 to 1 mg/kg, iv. The format is ADME, organism-based. As to conditions: in vivo.
Data set [4] relates to Rattus norvegicus. As to the kind of experiment: Volume of distribution at steady state […] in Sprague-Dawley rat at 0.1 to 1 mg/kg, iv. It is filed as ADME, organism-based. As to conditions: in vivo. The essentials: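 IV pharmacokinetics in Sprague-Dawley rats at 0.1–1.0 mg/kg. CLp, elimination t½ and Vss derived.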
A short description of data set [5]: Brain to plasma permeability coefficient, Kp of the compound in Sprague-Dawley rat at 0.1 to 0.2 mg/kg, iv measured at 0.25 hrs post dose. It is filed as ADME, organism-based. The essentials:
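Sprague-Dawley rats were dosed IV at 0.1–0.2 mg/kg, with brain and plasma sampled at 0.25 hr. Brain:plasma Kp was calculated, with Kp,uu where unbound fractions were available.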

A short description of data set [6]: Unbound plasma concentration in human. It is filed as ADME, cell-free.
A short description of data set [7]: Unbound plasma concentration in rat. It is filed as ADME, cell-free.

SMILES strings stand for the structures.

In the case of `COc1ncc(-c2ccc(CNC(=O)c3sc4nnc(C)c(C)c4c3N)cc2)cn1`, in data set [1] (read-out: EC50), the EC50 is 84 nM. Moreover, in [2], the %max was 91%.

On to `Cc1nnc2sc(C(=O)NCc3ccccc3Br)c(N)c2c1C`, for which, in [1] (read-out: EC50), the EC50 is above 10000 nM. Further, the %max in data set [2] turned out to be 31%.

`Cc1cc(-c2ccc(CNC(=O)c3sc4nnc(C)c(C)c4c3N)cc2)cnc1F`: the EC50 in [1] (read-out: EC50) came out at 994 nM. Further, the %max in data set [2] is 68%.

`Cc1nnc2sc(C(=O)NCc3ccc(-c4cccnc4)cc3)c(N)c2c1C`: the EC50 in [1] (read-out: EC50) amounted to 103 nM. In addition, the %max in data set [2] was determined as 63%.

Regarding `Cc1nnc2sc(C(=O)NCc3ccc(-c4cnccn4)cc3)c(N)c2c1C`, the EC50 in data set [1] (read-out: EC50) turned out to be 159 nM. In data set [2], the %max came out at 63%.

As for `Cc1nnc2sc(C(=O)NCc3ccc(-c4ccccc4)cc3)c(N)c2c1C`, the EC50 in data set [1] (read-out: EC50) was 319 nM; in [1] (read-out: pEC50 (converted)), 295 nM. The %max in [2] amounted to 49%.

For `Cc1nnc2sc(C(=O)NCc3ccc(-c4ccnc(F)c4)cc3)c(N)c2c1C`, the EC50 in [1] (read-out: EC50) was found to be 58 nM. In data set [2], the %max came to 92%. Further, the concentration for half-maximal inhibition (IC50) (usually the concentration needed to halve the response being measured) is 2500 nM against Cytochrome P450 1A2, 25000 nM on Cytochrome P450 2C9, above 30000 nM on Cytochrome P450 2D6 and 24000 nM against Cytochrome P450 3A4. In the data set with Rattus norvegicus [3], the “beta t1/2” value worked out at 1.7 h. For the same compound, the Vdss (usually the apparent volume that relates the amount in the body to the concentration in plasma or blood) in the data set with Rattus norvegicus [4] is 0.5 L/kg. In addition, the Kp (in general, the ratio of the level in a tissue or fluid to that in plasma or blood) in data set [5] is given as 0.21. Besides, the fraction unbound – broadly, free concentration divided by total concentration – turned out to be 0.029 in data set [6] and 0.002 in [7].

With `Cc1nnc2sc(C(=O)NCc3cccc(Br)c3)c(N)c2c1C`, the EC50 is 185 nM in data set [1] (read-out: EC50) and 170 nM in data set [1] (read-out: pEC50 (converted)). Moreover, the %max in data set [2] came out at 84%.

Turning to `Cc1ncc(-c2ccc(CNC(=O)c3sc4nnc(C)c(C)c4c3N)cc2)cn1`, the EC50 was 230 nM in data set [1] (read-out: EC50) and 214 nM in [1] (read-out: pEC50 (converted)). For the same compound, the %max in data set [2] amounted to 65%.

Regarding `Cc1nnc2sc(C(=O)NCc3ccc(-c4ccc(F)nc4)cc3)c(N)c2c1C`, the EC50 in [1] (read-out: EC50) worked out at 64 nM. In addition, the %max in data set [2] came to 79%. The IC50 was 790 nM against Cytochrome P450 1A2, 26000 nM against Cytochrome P450 2C9, above 30000 nM against Cytochrome P450 2D6 and 25000 nM against Cytochrome P450 3A4. In addition, the “beta t1/2” value with Rattus norvegicus [3] worked out at 0.48 h. Further, in the data set with Rattus norvegicus [4], the Vdss worked out at 0.6 L/kg. Besides, the Kp in data set [5] is on record as 0.13. For the same compound, the fraction unbound in data set [6] was determined as 0.023; in data set [7], 0.004.

On to `Cc1nnc2sc(C(=O)NCc3cccc(-c4ccccc4)c3)c(N)c2c1C`, for which the EC50 in data set [1] (read-out: EC50) turned out to be 1650 nM. In addition, in data set [2], the %max was found to be 41%.
